Series [1] in a line: melting temperature; fluorescence melt of hairpins on a sequencing array, two-state fit, raised by 9.35 °C to match UV melts. The conditions noted are these: sodium 0.088 M. An outline of the steps:
(§1)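 Folding enthalpy and melting temperature were estimated with bootstrapped two-state fits and combined across four replicates by inverse-variance weighting, with fitted temperatures raised by 9.35 °C to match UV melts. The data were Cy3 fluorescence of library hairpins, with annealed Cy3 and quencher oligos, on a sequenced MiSeq flow cell in 50 mM Na-HEPES pH 8.0, 25 mM NaCl, imaged in 2.5 °C steps up to 60 °C and normalised to pre-quench Cy3 and control constructs.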

The nature of series [2]: folding enthalpy; higher = less favourable; fluorescence melt of hairpins on a sequencing array, two-state fit. The conditions noted are these: sodium 0.088 M. An outline of the steps:
as §1

Regarding GAAGACGAAAGTCGATTC ((((((....)))..))), the Tm in series [1] stood at 47.4 °C. In addition, the folding enthalpy in series [2] was -24.1 kcal/mol.
Turning to GAAGACGAAAGTCTCTTC ((((((....)))..))), the Tm in series [1] worked out at 51.6 °C. The folding enthalpy in series [2] is -23.9 kcal/mol.
Regarding GAAGACGGAAACGCCTTC ((((.((....)).)))), in series [1], the Tm was found to be 45.6 °C. For the same sequence, the folding enthalpy in series [2] was -26.5 kcal/mol.
As for GAAGACGGAAACGTCTCC (.(((((....))))).), the Tm in series [1] was 39.3 °C. The folding enthalpy in series [2] is -12.6 kcal/mol.
The corresponding values for GAAGATACGAAAGTATTC (((..(((....)))))) are 27.7 °C and -8.74 kcal/mol.
The corresponding values for GAAGCACGAAAGTGATTC (((.(((....))).))) are 60 °C and -35.1 kcal/mol.
Consider GAAGCAGGAAACCGCTTC (((((.(....).))))), for which the Tm in series [1] was 47.1 °C. Further, the folding enthalpy in series [2] was -30.4 kcal/mol.
The matching figures for GAAGCCGAAAGGCAATTC ((((((....)))..))): 39.6 °C and -13.7 kcal/mol.
The corresponding values for GAAGCCGAAAGGCATTC ((((((....))).))) are 40.6 °C and -11.1 kcal/mol.
Take GAAGCCGGAAACAGCTTC (((((.(....).))))): the Tm in series [1] turned out to be 42.8 °C. In addition, the folding enthalpy in series [2] is -29.2 kcal/mol.
The matching figures for GAAGCGCCGAAAGGCTTC (((..(((....)))))): 32.3 °C and -10.5 kcal/mol.
The corresponding values for GAAGCGGCGAAAGCCTTC (((..(((....)))))) are 28.5 °C and -10.2 kcal/mol.
The matching figures for GAAGCTGGAAACAGCCTC ((.((((....)))).)): 32.6 °C and -13.8 kcal/mol.
As for GAAGGACGAAAGTCGTTC (((.(((....))).))), the Tm in series [1] turned out to be 51.9 °C. Besides, the folding enthalpy in series [2] is -37.1 kcal/mol.
Regarding GAAGGACGAAAGTCTTTC (((.(((....))).))), the Tm in series [1] was found to be 46.3 °C. Besides, the folding enthalpy in series [2] is -25 kcal/mol.
The matching figures for GAAGGAGGAAACCCCTTC (((((.(....).))))): 36.9 °C and -31.3 kcal/mol.
With GAAGGAGGAAACTCCTTC (((((((....))))))), the Tm in series [1] stood at 58.3 °C. For the same sequence, the folding enthalpy in series [2] is -33.6 kcal/mol.
The corresponding values for GAAGGCCGAAAGGCGTTC (((.(((....))).))) are 57 °C and -26.3 kcal/mol.
On to GAAGGCGAAAGCCCCTTC ((((((....)))..))), for which, in series [1], the Tm stood at 35.1 °C. Further, the folding enthalpy in series [2] is -9.89 kcal/mol.
The corresponding values for GAAGGCGAAAGCCCGTTC ((((((....)))..))) are 27.2 °C and -12 kcal/mol.
On to GAAGGCGAAAGCCGCTTC ((((((....)))..))), for which the Tm in series [1] is 56.2 °C. Also, the folding enthalpy in series [2] is -13.6 kcal/mol.
The matching figures for GAAGGCGAAAGCCGGTTC ((((((....)))..))): 43.4 °C and -9.54 kcal/mol.
For GAAGGCGAAAGCCGTTC ((((((....))).))), in series [1], the Tm is 43 °C. Moreover, in series [2], the folding enthalpy is -8.18 kcal/mol.
For GAAGGGACGAAAGTCTTC (((..(((....)))))), the Tm in series [1] worked out at 26.7 °C. Also, the folding enthalpy in series [2] was -11.8 kcal/mol.
The corresponding values for GAAGGGGGAAACCCCCTC ((.((((....)))).)) are 42.4 °C and -12.7 kcal/mol.
In the case of GAAGGTGGAAACACTTTC (((.(((....))).))), the Tm in series [1] amounted to 38 °C. Moreover, the folding enthalpy in series [2] is -24.9 kcal/mol.
The corresponding values for GAAGGTGGAAACGCCTTC (((((.(....).))))) are 51.9 °C and -31.9 kcal/mol.
As for GAAGTCGGAAACGACCTC ((.((((....)))).)), the Tm in series [1] was determined as 37.2 °C. Besides, the folding enthalpy in series [2] is -13.6 kcal/mol.
Turning to GAAGTGAAAACTTC (((((....))))), in series [1], the Tm turned out to be 43.1 °C. Moreover, in series [2], the folding enthalpy was -23.2 kcal/mol.
Turning to GAAGTGGCGAAAGCCTTC (((..(((....)))))), the Tm in series [1] was 31.4 °C. In series [2], the folding enthalpy is -11.4 kcal/mol.
Take GAAGTTGGAAACAACCTC ((.((((....)))).)): the Tm in series [1] was 27.4 °C. The folding enthalpy in series [2] was -15 kcal/mol.
The corresponding values for GAAGTTGGAAACAACTTC (((((((....))))))) are 57.3 °C and -41.2 kcal/mol.
As to GAAGTTGGAAACAGCTTC ((((.((....)).)))), in series [1], the Tm was determined as 44.4 °C. In series [2], the folding enthalpy is -38.7 kcal/mol.
Take GAATAACCGAAAGGTTTC (((..(((....)))))): in series [1], the Tm was determined as 25.6 °C. Moreover, the folding enthalpy in series [2] is -15.1 kcal/mol.
In the case of GAATAACGAAAGTTTTTC (((.(((....))).))), the Tm in series [1] came to 32 °C. For the same sequence, the folding enthalpy in series [2] was -28.6 kcal/mol.
The matching figures for GAATAAGAAATTATTC ((((((....)))))): 31.9 °C and -10.4 kcal/mol.
As to GAATACGAAAGTAATTC ((((((....))).))), the Tm in series [1] was determined as 34.1 °C. In addition, the folding enthalpy in series [2] is -13.6 kcal/mol.
For GAATACGAAAGTATTC ((((((....)))))), the Tm in series [1] was determined as 55.5 °C. Also, the folding enthalpy in series [2] is -34.4 kcal/mol.
On to GAATACGGAAACGTGTTC (((.(((....))).))), for which, in series [1], the Tm came out at 47.1 °C. The folding enthalpy in series [2] is -33.2 kcal/mol.
For GAATAGACGAAAGTCTTC (((..(((....)))))), in series [1], the Tm amounted to 26.1 °C. In addition, the folding enthalpy in series [2] was -11.8 kcal/mol.
The matching figures for GAATAGCGAAAGCTGTTC (((.(((....))).))): 51.5 °C and -39.9 kcal/mol.
Regarding GAATAGCGAAAGCTTTTC (((.(((....))).))), the Tm in series [1] stood at 36.6 °C. For the same sequence, the folding enthalpy in series [2] is -20.6 kcal/mol.
The corresponding values for GAATAGGAAACTATTC ((((((....)))))) are 40.7 °C and -31 kcal/mol.
Take GAATATGAAAATATTC ((((((....)))))): the Tm in series [1] came to 39.8 °C. In addition, the folding enthalpy in series [2] is -24.6 kcal/mol.
The corresponding values for GAATATGGAAACGTATTC (((((.(....).))))) are 34.2 °C and -25.3 kcal/mol.
The matching figures for GAATCACGAAAGTGCTTC (((.(((....))).))): 38.5 °C and -20.8 kcal/mol.
As to GAATCACGAAAGTGTTTC (((.(((....))).))), the Tm in series [1] worked out at 41.5 °C. Besides, the folding enthalpy in series [2] is -24.7 kcal/mol.
The matching figures for GAATCCGAAAGGACCTTC ((((((....)))..))): 30.3 °C and -12.7 kcal/mol.
The matching figures for GAATCCGAAAGGAGTTC ((((((....))).))): 35.3 °C and -15.9 kcal/mol.
The matching figures for GAATCCGAAAGGATATTC ((((((....)))..))): 33.6 °C and -13.1 kcal/mol.
On to GAATCGCGAAAGCGTTC (((.(((....)))))), for which, in series [1], the Tm is 42 °C. In addition, the folding enthalpy in series [2] was -12.3 kcal/mol.
For the sequence GAATCGGGAAACCGACTC ((.((((....)))).)), the Tm in series [1] was determined as 35.1 °C. Further, the folding enthalpy in series [2] is -20.4 kcal/mol.
Regarding GAATGAGGAAACTCGTTC (((.(((....))).))), the Tm in series [1] worked out at 43.9 °C. Besides, the folding enthalpy in series [2] is -32.3 kcal/mol.
As for GAATGCCGAAAGGCCTTC (((.(((....))).))), in series [1], the Tm came out at 41.3 °C. Moreover, the folding enthalpy in series [2] is -17 kcal/mol.
The corresponding values for GAATGCCGAAAGGCTTC (((.(((....)))))) are 43.6 °C and -13.2 kcal/mol.
As for GAATGCGAAAGCAACTTC ((((((....)))..))), in series [1], the Tm was 36 °C. Moreover, in series [2], the folding enthalpy is -13 kcal/mol.
In the case of GAATGCGAAAGCACTTTC ((((((....)))..))), the Tm in series [1] was determined as 28.9 °C. In addition, the folding enthalpy in series [2] is -10.4 kcal/mol.
The corresponding values for GAATGCGAAAGCAGTTTC ((((((....)))..))) are 31.3 °C and -11.7 kcal/mol.
As for GAATGCGAAAGCATCTTC ((((((....)))..))), the Tm in series [1] came out at 53 °C. For the same sequence, the folding enthalpy in series [2] is -23.4 kcal/mol.
As for GAATGCGGAAACGCATTC (((((((....))))))), the Tm in series [1] came to 67.5 °C. Further, the folding enthalpy in series [2] is -39.1 kcal/mol.
With GAATGGCGAAAGCCCTTC (((.(((....))).))), in series [1], the Tm came out at 38.4 °C. Moreover, the folding enthalpy in series [2] was -20 kcal/mol.
With GAATGGGGAAACTCATTC (((((.(....).))))), the Tm in series [1] is 40.1 °C. Further, in series [2], the folding enthalpy was -32.4 kcal/mol.
The corresponding values for GAATGTGCGAAAGCATTC (((..(((....)))))) are 29.3 °C and -9.5 kcal/mol.
GAATGTGGAAACATATTC ((((.((....)).)))): in series [1], the Tm stood at 35.1 °C. In addition, the folding enthalpy in series [2] is -33.2 kcal/mol.
The corresponding values for GAATTACGAAAGTATTTC (((.(((....))).))) are 35.2 °C and -19.6 kcal/mol.
The corresponding values for GAATTCCCGAAAGGGTTC (((..(((....)))))) are 28 °C and -13 kcal/mol.
Regarding GAATTGCGAAAGCACTTC (((.(((....))).))), the Tm in series [1] came out at 40.7 °C. Further, the folding enthalpy in series [2] is -21.1 kcal/mol.
The corresponding values for GAATTGCGAAAGCATTC (((.(((....)))))) are 36.1 °C and -13.6 kcal/mol.
Take GAATTGCGAAAGCATTTC (((.(((....))).))): the Tm in series [1] amounted to 44.8 °C. Further, the folding enthalpy in series [2] is -21.7 kcal/mol.
For GAATTGGGAAACCGATTC ((((.((....)).)))), the Tm in series [1] was found to be 43.4 °C. In addition, the folding enthalpy in series [2] is -36.4 kcal/mol.
The corresponding values for GAATTTGGAAACAAATCC (.(((((....))))).) are 29.2 °C and -13.9 kcal/mol.
In the case of GACAAACGAAAGTTGTC (((.(((....)))))), the Tm in series [1] turned out to be 48.2 °C. Also, the folding enthalpy in series [2] was -29.1 kcal/mol.
Consider GACAAAGAAATTTGTC ((((((....)))))), for which the Tm in series [1] was found to be 43.4 °C. The folding enthalpy in series [2] is -27.6 kcal/mol.

These data come from the array DNA melting data of Ke et al. (doi:10.1101/2024.01.08.574731).
